Laboratory results from ChEMBL document CHEMBL5724801, “EUbOPEN Chemogenomics Library - Multiplex” (2024).
“And” between values parts separate entries of the source, which are not always exact repeats. Equal values may be shown once.

These compounds were tested on U2OS (assay: Multiplex assay against U2OS). Conditions: human, 12 h, 1 µM, compound concentration 1 uM.
Type: toxicity, cell-based
In short: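 Cells stained live at seeding with Hoechst33342, BioTracker Green Microtubule Cytoskeleton Dye, MitoTracker Red and Annexin V Alexa Fluor 680 were imaged on a CQ1 microscope at 37°C and 5% CO2 after compound addition. Their classification by CellPathfinder machine-learning gating ran from Hoechst high-intensity objects versus normal cells, to healthy, pyknosed or fragmented nuclei among normal cells, to mitotic or apoptotic among pyknosed cells. Tubulin, mitochondrial-mass and membrane-permeability phenotypes are per cents of healthy-nucleus cells.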

SMILES	Population Apoptotic (%)	Population Fragmented Nuclei (%)	Population Healthy Nuclei (%)	Population Hoechst High Intensity Objects (%)	Population Membrane Permeable-Phenotype (%)	Population Mitochondria Different-Phenotype (%)	Population Mitotic Cells (%)	Population Normal (%)	Population Pyknosed Nuclei (%)	Population Tubulin-Different-Phenotype (%)
O=C(Nc1cc(-c2ccccc2)nn1-c1ccccc1F)c1ccc([N+](=O)[O-])cc1	86% and 91%	25% and 14%	66% and 78%	4% and 1%	10% and 9%	4%	13% and 8%	95% and 98%	8% and 6%	4% and 9%
Cc1sc2c(c1C)C(c1ccc(Cl)cc1)=N[C@@H](CC(=O)NCCCCCCCCNC(=O)COc1cccc3c1C(=O)N(C1CCC(=O)NC1=O)C3=O)c1nnc(C)n1-2 (some centres undefined)	93% and 87%	–	49% and 80%	11% and 0%	9% and 5%	4% and 1%	6% and 12%	88% and 99%	6% and 5%	5% and 3%
Cc1cc(Nc2ncc(Cl)c(Nc3ccccc3S(=O)(=O)C(C)C)n2)c(OC(C)C)cc1C1CCNCC1 [CERITINIB]	28.57% and 18.75%	3.31% and 3.57%	78.68% and 58.33%	0%	17.76% and 17.35%	–	71.43% and 81.25%	100%	18.01% and 38.1%	40.65% and 72.45%
Cc1c(Cc2ccc3ccccc3n2)c2cc(F)ccc2n1CC(=O)O [TIMAPIPRANT]	84% and 83%	21% and 22%	69% and 70%	2% and 1%	3% and 4%	1% and 4%	16%	97% and 98%	8% and 6%	1% and 3%

Same assay, conditions: human, 12 h, 1 µM, compound concentration 1 uM

SMILES	Total Cell Count
O=C(Nc1cc(-c2ccccc2)nn1-c1ccccc1F)c1ccc([N+](=O)[O-])cc1	293 and 182
Cc1sc2c(c1C)C(c1ccc(Cl)cc1)=N[C@@H](CC(=O)NCCCCCCCCNC(=O)COc1cccc3c1C(=O)N(C1CCC(=O)NC1=O)C3=O)c1nnc(C)n1-2 (some centres undefined)	269 and 136
Cc1cc(Nc2ncc(Cl)c(Nc3ccccc3S(=O)(=O)C(C)C)n2)c(OC(C)C)cc1C1CCNCC1 [CERITINIB]	272 and 168

Same assay, conditions: human, 12 h, 10 µM, compound concentration 10 uM

SMILES	Population Apoptotic (%)	Population Fragmented Nuclei (%)	Population Healthy Nuclei (%)	Population Hoechst High Intensity Objects (%)	Population Membrane Permeable-Phenotype (%)	Population Mitochondria Different-Phenotype (%)	Population Normal (%)	Population Pyknosed Nuclei (%)	Population Tubulin-Different-Phenotype (%)	Total Cell Count
O=C(Nc1cc(-c2ccccc2)nn1-c1ccccc1F)c1ccc([N+](=O)[O-])cc1	66% and 94%	30% and 12%	60% and 73%	3% and 0%	11%	5% and 8%	96% and 100%	9% and 13%	7% and 6%	293 and 134
Cc1sc2c(c1C)C(c1ccc(Cl)cc1)=N[C@@H](CC(=O)NCCCCCCCCNC(=O)COc1cccc3c1C(=O)N(C1CCC(=O)NC1=O)C3=O)c1nnc(C)n1-2 (some centres undefined)	86% and 100%	31% and 19%	55% and 75%	5% and 0%	–	4% and 12%	94% and 99%	13% and 4%	0% and 12%	233 and 117
Cc1cc(Nc2ncc(Cl)c(Nc3ccccc3S(=O)(=O)C(C)C)n2)c(OC(C)C)cc1C1CCNCC1 [CERITINIB]	77.85% and 68.91%	0.93% and 0.8%	3.43% and 4%	0%	36.36% and 80%	0%	100%	95.64% and 95.2%	72.73% and 60%	321 and 125
Cc1c(Cc2ccc3ccccc3n2)c2cc(F)ccc2n1CC(=O)O [TIMAPIPRANT]	75% and 68%	30% and 12%	62% and 75%	2% and 0%	4% and 6%	1% and 3%	97% and 99%	6% and 12%	2% and 3%	244 and 132

Same assay, conditions: human, 12 h, 10 µM, compound concentration 10 uM

SMILES	Population Mitotic Cells (%)
Cc1sc2c(c1C)C(c1ccc(Cl)cc1)=N[C@@H](CC(=O)NCCCCCCCCNC(=O)COc1cccc3c1C(=O)N(C1CCC(=O)NC1=O)C3=O)c1nnc(C)n1-2 (some centres undefined)	13% and 0%
Cc1cc(Nc2ncc(Cl)c(Nc3ccccc3S(=O)(=O)C(C)C)n2)c(OC(C)C)cc1C1CCNCC1 [CERITINIB]	22.15% and 31.09%
Cc1c(Cc2ccc3ccccc3n2)c2cc(F)ccc2n1CC(=O)O [TIMAPIPRANT]	25% and 31%

Same assay, conditions: human, 24 h, 1 µM, compound concentration 1 uM

SMILES	Population Apoptotic (%)	Population Fragmented Nuclei (%)	Population Healthy Nuclei (%)	Population Hoechst High Intensity Objects (%)	Population Membrane Permeable-Phenotype (%)	Population Mitochondria Different-Phenotype (%)	Population Mitotic Cells (%)	Population Normal (%)	Population Pyknosed Nuclei (%)	Population Tubulin-Different-Phenotype (%)
O=C(Nc1cc(-c2ccccc2)nn1-c1ccccc1F)c1ccc([N+](=O)[O-])cc1	91% and 100%	24% and 15%	68% and 76%	3% and 1%	6% and 9%	4% and 5%	8% and 0%	96% and 98%	7% and 8%	5% and 6%
Cc1sc2c(c1C)C(c1ccc(Cl)cc1)=N[C@@H](CC(=O)NCCCCCCCCNC(=O)COc1cccc3c1C(=O)N(C1CCC(=O)NC1=O)C3=O)c1nnc(C)n1-2 (some centres undefined)	100% and 92%	–	51% and 80%	11% and 2%	8% and 5%	3% and 2%	0% and 7%	88% and 97%	6% and 7%	5% and 4%
Cc1cc(Nc2ncc(Cl)c(Nc3ccccc3S(=O)(=O)C(C)C)n2)c(OC(C)C)cc1C1CCNCC1 [CERITINIB]	29.58% and 27.12%	2.58% and 2.73%	77.08% and 65.03%	0.29% and 0%	4.09% and 6.72%	–	70.42% and 72.88%	99.71% and 100%	20.34% and 32.24%	29% and 47.06%
Cc1c(Cc2ccc3ccccc3n2)c2cc(F)ccc2n1CC(=O)O [TIMAPIPRANT]	96% and 100%	18% and 19%	73%	1%	6% and 7%	3% and 2%	3% and 0%	98%	7%	4% and 3%

Same assay, conditions: human, 24 h, 1 µM, compound concentration 1 uM

SMILES	Total Cell Count
O=C(Nc1cc(-c2ccccc2)nn1-c1ccccc1F)c1ccc([N+](=O)[O-])cc1	342 and 226
Cc1sc2c(c1C)C(c1ccc(Cl)cc1)=N[C@@H](CC(=O)NCCCCCCCCNC(=O)COc1cccc3c1C(=O)N(C1CCC(=O)NC1=O)C3=O)c1nnc(C)n1-2 (some centres undefined)	297 and 174
Cc1cc(Nc2ncc(Cl)c(Nc3ccccc3S(=O)(=O)C(C)C)n2)c(OC(C)C)cc1C1CCNCC1 [CERITINIB]	350 and 183

Same assay, conditions: human, 24 h, 10 µM, compound concentration 10 uM

SMILES	Population Apoptotic (%)	Population Fragmented Nuclei (%)	Population Healthy Nuclei (%)	Population Hoechst High Intensity Objects (%)	Population Membrane Permeable-Phenotype (%)	Population Mitochondria Different-Phenotype (%)	Population Mitotic Cells (%)	Population Normal (%)	Population Pyknosed Nuclei (%)	Population Tubulin-Different-Phenotype (%)
O=C(Nc1cc(-c2ccccc2)nn1-c1ccccc1F)c1ccc([N+](=O)[O-])cc1	91% and 100%	25% and 14%	64% and 76%	1% and 0%	7% and 11%	3% and 8%	8% and 0%	98% and 99%	9%	5% and 8%
Cc1sc2c(c1C)C(c1ccc(Cl)cc1)=N[C@@H](CC(=O)NCCCCCCCCNC(=O)COc1cccc3c1C(=O)N(C1CCC(=O)NC1=O)C3=O)c1nnc(C)n1-2 (some centres undefined)	100%	34% and 27%	53% and 65%	8% and 0%	–	5% and 9%	0%	91% and 99%	12% and 7%	–
Cc1cc(Nc2ncc(Cl)c(Nc3ccccc3S(=O)(=O)C(C)C)n2)c(OC(C)C)cc1C1CCNCC1 [CERITINIB]	83.51% and 81.55%	1.89% and 2.42%	6.6% and 14.52%	0%	23.81% and 50%	9.52% and 5.56%	16.49% and 18.45%	100%	91.51% and 83.06%	71.43% and 33.33%
Cc1c(Cc2ccc3ccccc3n2)c2cc(F)ccc2n1CC(=O)O [TIMAPIPRANT]	94% and 72%	26% and 18%	66% and 74%	1% and 0%	6% and 8%	2%	–	98% and 100%	6% and 7%	3%

Same assay, conditions: human, 24 h, 10 µM, compound concentration 10 uM

SMILES	Total Cell Count
O=C(Nc1cc(-c2ccccc2)nn1-c1ccccc1F)c1ccc([N+](=O)[O-])cc1	353 and 164
Cc1sc2c(c1C)C(c1ccc(Cl)cc1)=N[C@@H](CC(=O)NCCCCCCCCNC(=O)COc1cccc3c1C(=O)N(C1CCC(=O)NC1=O)C3=O)c1nnc(C)n1-2 (some centres undefined)	245 and 130
Cc1cc(Nc2ncc(Cl)c(Nc3ccccc3S(=O)(=O)C(C)C)n2)c(OC(C)C)cc1C1CCNCC1 [CERITINIB]	318 and 124
Cc1c(Cc2ccc3ccccc3n2)c2cc(F)ccc2n1CC(=O)O [TIMAPIPRANT]	278 and 152

Same assay, conditions: human, 48 h, 1 µM, compound concentration 1 uM

SMILES	Population Apoptotic (%)	Population Fragmented Nuclei (%)	Population Healthy Nuclei (%)	Population Hoechst High Intensity Objects (%)	Population Membrane Permeable-Phenotype (%)	Population Mitochondria Different-Phenotype (%)	Population Mitotic Cells (%)	Population Normal (%)	Population Pyknosed Nuclei (%)	Population Tubulin-Different-Phenotype (%)
O=C(Nc1cc(-c2ccccc2)nn1-c1ccccc1F)c1ccc([N+](=O)[O-])cc1	89% and 90%	17% and 12%	73% and 79%	2% and 1%	9% and 6%	5% and 4%	10%	97% and 98%	8%	5%
Cc1sc2c(c1C)C(c1ccc(Cl)cc1)=N[C@@H](CC(=O)NCCCCCCCCNC(=O)COc1cccc3c1C(=O)N(C1CCC(=O)NC1=O)C3=O)c1nnc(C)n1-2 (some centres undefined)	91% and 90%	35% and 12%	53% and 79%	10% and 1%	6% and 4%	1%	8% and 9%	89% and 98%	10% and 7%	2% and 1%
Cc1cc(Nc2ncc(Cl)c(Nc3ccccc3S(=O)(=O)C(C)C)n2)c(OC(C)C)cc1C1CCNCC1 [CERITINIB]	50% and 61.97%	3.8% and 3.81%	77.4% and 62.38%	0.2% and 0%	1.55% and 4.58%	–	50% and 38.03%	99.8% and 100%	18.8% and 33.81%	–
Cc1c(Cc2ccc3ccccc3n2)c2cc(F)ccc2n1CC(=O)O [TIMAPIPRANT]	88% and 90%	16% and 22%	77% and 71%	1% and 2%	4% and 12%	3% and 5%	11% and 10%	98% and 97%	6%	3% and 6%

Same assay, conditions: human, 48 h, 1 µM, compound concentration 1 uM

SMILES	Total Cell Count
O=C(Nc1cc(-c2ccccc2)nn1-c1ccccc1F)c1ccc([N+](=O)[O-])cc1	475 and 371
Cc1sc2c(c1C)C(c1ccc(Cl)cc1)=N[C@@H](CC(=O)NCCCCCCCCNC(=O)COc1cccc3c1C(=O)N(C1CCC(=O)NC1=O)C3=O)c1nnc(C)n1-2 (some centres undefined)	353 and 270
Cc1cc(Nc2ncc(Cl)c(Nc3ccccc3S(=O)(=O)C(C)C)n2)c(OC(C)C)cc1C1CCNCC1 [CERITINIB]	501 and 210

Same assay, conditions: human, 48 h, 10 µM, compound concentration 10 uM

SMILES	Population Apoptotic (%)	Population Fragmented Nuclei (%)	Population Healthy Nuclei (%)	Population Hoechst High Intensity Objects (%)	Population Membrane Permeable-Phenotype (%)	Population Mitochondria Different-Phenotype (%)	Population Mitotic Cells (%)	Population Normal (%)	Population Pyknosed Nuclei (%)	Population Tubulin-Different-Phenotype (%)
O=C(Nc1cc(-c2ccccc2)nn1-c1ccccc1F)c1ccc([N+](=O)[O-])cc1	81% and 89%	20% and 10%	67% and 76%	2%	8% and 11%	4% and 8%	18% and 10%	97%	12% and 13%	6% and 8%
Cc1sc2c(c1C)C(c1ccc(Cl)cc1)=N[C@@H](CC(=O)NCCCCCCCCNC(=O)COc1cccc3c1C(=O)N(C1CCC(=O)NC1=O)C3=O)c1nnc(C)n1-2 (some centres undefined)	100%	36% and 25%	51% and 70%	7% and 2%	9% and 10%	4%	0%	92% and 97%	12% and 4%	4% and 7%
Cc1cc(Nc2ncc(Cl)c(Nc3ccccc3S(=O)(=O)C(C)C)n2)c(OC(C)C)cc1C1CCNCC1 [CERITINIB]	89.1% and 93.88%	2.94% and 5.04%	46.08% and 53.78%	0%	–	7.09% and 10.94%	10.9% and 6.12%	100%	50.98% and 41.18%	46.1% and 31.25%
Cc1c(Cc2ccc3ccccc3n2)c2cc(F)ccc2n1CC(=O)O [TIMAPIPRANT]	100% and 92%	19% and 13%	74% and 80%	0% and 2%	3% and 5%	1% and 3%	0% and 7%	99% and 97%	6%	1% and 3%

Same assay, conditions: human, 48 h, 10 µM, compound concentration 10 uM

SMILES	Total Cell Count
O=C(Nc1cc(-c2ccccc2)nn1-c1ccccc1F)c1ccc([N+](=O)[O-])cc1	445 and 226
Cc1sc2c(c1C)C(c1ccc(Cl)cc1)=N[C@@H](CC(=O)NCCCCCCCCNC(=O)COc1cccc3c1C(=O)N(C1CCC(=O)NC1=O)C3=O)c1nnc(C)n1-2 (some centres undefined)	289 and 179
Cc1cc(Nc2ncc(Cl)c(Nc3ccccc3S(=O)(=O)C(C)C)n2)c(OC(C)C)cc1C1CCNCC1 [CERITINIB]	306 and 119
Cc1c(Cc2ccc3ccccc3n2)c2cc(F)ccc2n1CC(=O)O [TIMAPIPRANT]	392 and 204
